According to the RNAGym collection of RNA variant scans (doi:10.1038/s41586-018-0170-7):

B1: tRNA (parent)
chain: GUUCCGUUGGCGUAAUGGUAACGCGUCUCCCUCCUAAGGAGAAGACUGCGGGUUCGAGUCCCGUACGGAACG

Variants of: B1
Assay: yeast fitness, log relative to wild type (ln ratio); higher = fitter; tRNA-Arg(CCU), competitive growth, 37 C, 1 M NaCl
Procedure, shortened: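 Two independent transformations put a combinatorial tRNA-Arg(CCU) variant library on a HIS3 centromeric plasmid into BY4742 lacking the chromosomal gene. Pools were grown in SC-HIS at 30 °C for 4 generations, then in SC-HIS 1M NaCl at 37 °C for ~6.5 generations (~26.5 h), with three outputs taken per input. Fitness compares a genotype's generations with the wild type's as a natural log ratio. Those generations are OD-scaled log2 output/input frequencies, inverse-variance weighted across replicates, from 125 bp paired-end Illumina counts.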

Variant	yeast fitness (ln)
G1A U2C G6U C66U A70U	-0.153
G1A U2C G6U C27U C46U C66U A69G A70G C71U	-0.699
G1A U2G C27U A43C	-0.182
G1A U2G C27U A43C A69G C71U	-0.37
G1A U2C G6U A43C A70U C71U	-0.195
G1A U2C G6U A69G A70U C71U	-0.277
G1A U2C G6U C27U C46U C66A A69G A70G C71U	-0.0613
G1A U2C G6A C46U A69G A70U	-0.0526
G1A U2C G6U A43C C46U C66A C71U	-0.3
G1A U2G C27U A43C C46U C66A C71U	-0.254
G1A U2C G6U C27U A43C C46U C66U A70U	-0.243
G1A U2G A70G C71U	-0.212
G1A U2G A43C C46U C66U A69G A70U C71U	-0.341
G1A U2C G6A C27U C46U C66U A70G	-0.0633
G1A U2C G6A C27U C46U C66U A70U	-0.0971
G1A U2C G6U C66U A70G C71U	-0.0525
G1A U2C G6U C46U C66U A70G	-0.265
G1A U2C G6U C46U C66U A70U	-0.0663
G1A U2C G6U C27U A70G	-0.186
G1A U2C G6U C27U A70U	-0.134
G1A U2C G6A C66U A69G A70G C71U	-0.0247

Variant	yeast fitness (ln)
G1A U2C G6U C27U C66A A70G C71U	-0.0489
G1A U2C G6U C27U A43C C46U C66A A70G C71U	-0.0221
G1A U2C G6U C66A A70G	-0.0212
G1A U2C G6U C66A A70U	-0.234
G1A U2C G6U C66A A70G C71U	-0.0113
G1A U2C G6U A43C C46U C66U A70U C71U	-0.235
G1A U2G A43C C46U A70G C71U	-0.342
G1A U2C G6U C27U A70G C71U	-0.212
G1A U2C G6U C46U C66A	-0.141
G1A U2C G6U C46U C66U A69G A70G C71U	-0.0644
G1A U2G C27U A43C C66A A69G A70G	-0.27
G1A U2G C27U A43C C46U A69G A70G C71U	-0.221
G1A U2G A43C C46U C66A A69G A70U C71U	-0.233
G1A U2C G6U C46U C66U C71U	-0.0885
G1A U2C G6U C27U A43C C71U	-0.263
G1A U2G A43C C46U A69G	-0.0712
G1A U2C G6U C27U A43C	-0.181
G1A U2G A43C C46U C66A	-0.156
G1A U2G A43C C46U C66U	-0.116
G1A U2C G6U C27U A43C C66A A70G C71U	-0.0539
G1A U2G C27U A43C C46U C66A	-0.106

Variant	yeast fitness (ln)
G1A U2G C27U A43C C46U C66U	-0.231
G1A U2G A43C A69G A70U C71U	-0.54
G1A U2G C27U A43C A70G C71U	-0.246
G1A U2C G6U C27U A43C C66A A70G	-0.299
G1A U2G A43C C46U C66A A70U	-0.125
G1A U2G A43C C46U C66A A70G	-0.26
G1A U2C G6U C46U C66U A70G C71U	-0.0224
G1A U2C G6U C27U C46U C66U A70G C71U	-0.169
G1A U2G A69G	-0.104
G1A U2C G6U A43C C46U C66A A69G A70G C71U	-0.0061
G1A U2C G6U A43C C46U	0.0223
G1A U2G C27U A43C C46U C66A A69G A70G	-0.146
G1A U2C G6U C27U C46U C66A A69G A70U	-0.116
G1A U2C G6U C27U C46U C66U A69G A70U C71U	-0.518
G1A U2G C27U A43C C46U C66U A69G A70U	-0.462
G1A U2G C27U A43C C46U C66U A69G A70G	-0.282
G1A U2C G6U C27U A43C A70U	-0.14
G1A U2C G6A C46U A70U C71U	-0.00949
G1A U2C G6A C66U A69G C71U	-0.31
G1A U2C G6U C27U C46U C66A A70U	-0.0687
G1A U2C G6U C27U C46U C66A A70G	-0.0541

Variant	yeast fitness (ln)
G1A U2C G6U C27U C46U A70G	-0.129
G1A U2C G6U C27U C46U A70U	-0.157
G1A U2C G6A C46U C71U	-0.108
G1A U2C G6U A43C C46U A70U	-0.0463
G1A U2G A43C C46U A70G	-0.114
G1A U2G A43C C46U A70U	-0.163
G1A U2C G6U C27U C46U C71U	-0.0687
G1A U2G A43C C66U A70U C71U	-0.333
G1A U2C G6A C27U C46U C66U A69G A70G C71U	-0.0405
G1A U2C G6A C27U A70G C71U	-0.273
G1A U2G A43C C46U A69G A70U C71U	-0.29
G1A U2C G6U C27U C46U	-0.0885
G1A U2G A43C C46U C66U A69G A70G C71U	-0.323
G1A U2G C27U A43C C46U C66U A70U C71U	-0.329
G1A U2C G6A C27U C46U C66U A69G A70G	-0.364
G1A U2C G6A C27U C46U C66U A69G A70U	-0.0756
G1A U2C G6A C46U C66U A70G C71U	0.0112
G1A U2C G6U C46U C66A A70U	-0.184
G1A U2C G6U C46U C66A A70G	-0.0166
G1A U2G A43C C46U A69G A70G	-0.141
